Experiments:
HeLa = test: Antiproliferative activity against human HeLa cells after 72 hrs by MTT assay; format: functional, cell-based
Summary of the method: (§1)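 Monolayers grown in DMEM with 10% FBS and 2 mM L-glutamine at 37 °C, 5% CO2. Cells seeded at 5000 per well on day 0. Compounds added in five 10-fold dilutions (0.01–100 µM), DMSO ≤0.1%, for 72 h. MTT absorbance converted to percentage growth versus untreated wells. IC50 by linear regression of the dose-response curve; highest concentration reported when not reached. Quadruplicate points, three experiments.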

A549 = test: Antiproliferative activity against human A549 cells after 72 hrs by MTT assay; format: functional, cell-based; settings: A549, 72 h; summary of the method: as §1
SW-620 = test: Antiproliferative activity against human SW620 cells after 72 hrs by MTT assay; format: functional, cell-based; settings: SW-620, 72 h; summary of the method: as §1
WI-38 = test: Antiproliferative activity against human WI38 cells after 72 hrs by MTT assay; format: cell-based; settings: WI-38, 72 h; summary of the method: as §1
CFPAC-1 = test: Antiproliferative activity against human CFPAC-1 cells after 72 hrs by MTT assay; format: functional, cell-based; settings: CFPAC-1, 72 h; summary of the method: as §1
HepG2 = test: Antiproliferative activity against human HepG2 cells after 72 hrs by MTT assay; format: functional, cell-based; settings: HepG2, 72 h; summary of the method: as §1

| Compound | IC50 (HeLa) [µM] | IC50 (A549) [µM] | IC50 (SW-620) [µM] | IC50 (WI-38) [µM] | IC50 (CFPAC-1) [µM] | IC50 (HepG2) [µM] |
| --- | --- | --- | --- | --- | --- | --- |
| O=c1nc2oc(CCCCl)cc2cn1Cc1cn(Cc2ccccc2)nn1 | 9.58 | 27.9 | 75.5 | 5.2 | 23.5 | 27.6 |
| O=c1[nH]c(=O)n(Cc2cn(Cc3ccccc3)nn2)cc1I | > 100 | > 100 | > 100 | 55.2 | > 100 | > 100 |
| O=c1c(I)cn(Cc2cn(-c3ccc(F)cc3)nn2)c(=O)n1Cc1cn(-c2ccc(F)cc2)nn1 | 41.9 | 78.7 | 94.8 | < 0.01 | 51.2 | 53.5 |
| O=c1nc2oc(CCCCl)cc2cn1Cc1cn(-c2ccccc2F)nn1 | 66.5 | 69.8 | > 100 | 76.5 | 81.8 | 79.8 |
| O=c1nc2oc(C3CC3)c(C#CC3CC3)c2cn1Cc1cn(-c2ccc(Cl)cc2)nn1 | 16.1 | 39 | 36.9 | 3.15 | 35.4 | 39.2 |
| CCCCCc1ccc(C#Cc2c(-c3ccc(CCCCC)cc3)oc3nc(=O)n(Cc4cn(Cc5ccccc5)nn4)cc23)cc1 | 73 | > 100 | > 100 | 2.65 | > 100 | > 100 |
| CCCCCCC#Cc1c(CCCCCC)oc2nc(=O)n(Cc3cn(-c4ccc(F)cc4)nn3)cc12 | > 100 | > 100 | > 100 | > 100 | > 100 | > 100 |
| CCCCCc1ccc(C#Cc2c(-c3ccc(CCCCC)cc3)oc3nc(=O)n(Cc4cn(-c5ccc(Cl)cc5)nn4)cc23)cc1 | > 100 | > 100 | > 100 | > 100 | > 100 | > 100 |
| O=c1nc2oc(C3CC3)c(C#CC3CC3)c2cn1Cc1cn(Cc2ccccc2)nn1 | 6.51 | 4.81 | 9.72 | 0.29 | 4.59 | 2.67 |
| O=c1nc2oc(CCCCl)c(C#CCCCCl)c2cn1Cc1cn(-c2ccc(F)cc2)nn1 | 41.8 | 39.4 | 69.6 | 0.07 | 95.8 | 36.9 |
| O=c1nc2oc(C3CC3)cc2cn1Cc1cn(-c2ccc(Cl)cc2)nn1 | > 100 | 61 | > 100 | > 100 | > 100 | > 100 |
| CCCCCc1ccc(C#Cc2c(-c3ccc(CCCCC)cc3)oc3nc(=O)n(Cc4cn(-c5ccccc5F)nn4)cc23)cc1 | 9 | 38.6 | 57.1 | 7.34 | > 100 | 72.5 |
| O=c1nc2oc(CCCCl)cc2cn1Cc1cn(-c2ccc(F)cc2)nn1 | 6.99 | 68.4 | > 100 | < 0.01 | 6.49 | 14.6 |
| CCCCCCc1cc2cn(Cc3cn(-c4ccccc4F)nn3)c(=O)nc2o1 | > 100 | > 100 | > 100 | 69.2 | > 100 | > 100 |
| O=c1nc2oc(C3CC3)c(C#CC3CC3)c2cn1Cc1cn(-c2ccccc2F)nn1 | 51.2 | 38.3 | 49.1 | 45.9 | 54.5 | 39.1 |
| C#CCn1c(=O)c(I)cn(Cc2cn(-c3ccccc3F)nn2)c1=O | > 100 | 56.2 | > 100 | 0.16 | > 100 | > 100 |

| Compound | IC50 (HeLa) [µM] | IC50 (A549) [µM] | IC50 (SW-620) [µM] | IC50 (WI-38) [µM] | IC50 (CFPAC-1) [µM] | IC50 (HepG2) [µM] |
| --- | --- | --- | --- | --- | --- | --- |
| O=c1c(I)cn(Cc2cn(-c3ccc(Cl)cc3)nn2)c(=O)n1Cc1cn(-c2ccc(Cl)cc2)nn1 | 96.5 | 71.1 | > 100 | 0.03 | > 100 | > 100 |
| O=c1c(I)cn(Cc2cn(-c3ccccc3F)nn2)c(=O)n1Cc1cn(-c2ccccc2F)nn1 | 49.8 | 53.4 | > 100 | 2.22 | 55.9 | 36.1 |
| O=c1nc2oc(CCCCl)c(C#CCCCCl)c2cn1Cc1cn(Cc2ccccc2)nn1 | 25.4 | 26.9 | 33.9 | 17.6 | 32.8 | 25.5 |
| O=c1[nH]c(=O)n(Cc2cn(-c3ccccc3F)nn2)cc1I | > 100 | 95.1 | > 100 | 73.1 | > 100 | > 100 |
| CCCCCCc1cc2cn(Cc3cn(Cc4ccccc4)nn3)c(=O)nc2o1 | 59.4 | 51 | 93.5 | 62.8 | 67 | 68.7 |
| O=c1nc2oc(C3CC3)cc2cn1Cc1cn(Cc2ccccc2)nn1 | 50 | 45 | 54.7 | 29.7 | 48.5 | 49.1 |
| O=c1nc2oc(CCCCl)c(C#CCCCCl)c2cn1Cc1cn(-c2ccc(Cl)cc2)nn1 | > 100 | > 100 | > 100 | > 100 | > 100 | 72.5 |
| O=c1nc2oc(CCCCl)cc2cn1Cc1cn(-c2ccc(Cl)cc2)nn1 | 60.2 | 52 | > 100 | 72.5 | > 100 | 89.8 |
| C#CCn1c(=O)c(I)cn(Cc2cn(-c3ccc(Cl)cc3)nn2)c1=O | 4.74 | 4.69 | 18.3 | 0.04 | 5.53 | 13.1 |
| O=c1[nH]c(=O)n(Cc2cn(-c3ccc(F)cc3)nn2)cc1I | 7.2 | 78.8 | > 100 | 3.78 | 83.7 | > 100 |
| O=c1[nH]c(=O)n(Cc2cn(-c3ccc(Cl)cc3)nn2)cc1I | 6.79 | 50.6 | 34.6 | < 0.01 | 77.2 | > 100 |
| O=c1c(I)cn(Cc2cn(Cc3ccccc3)nn2)c(=O)n1Cc1cn(Cc2ccccc2)nn1 | 15.1 | 41.3 | > 100 | < 0.01 | > 100 | 5.77 |
| CCCCCCC#Cc1c(CCCCCC)oc2nc(=O)n(Cc3cn(Cc4ccccc4)nn3)cc12 | 23.4 | 21.9 | 32.6 | 23.4 | 27.3 | 25.8 |
| C#CCn1c(=O)c(I)cn(Cc2cn(-c3ccc(F)cc3)nn2)c1=O | 4.5 | 3.06 | 6.63 | < 0.01 | 4.21 | 5.11 |
| O=c1[nH]cc(F)c(=O)[nH]1 [FLUOROURACIL] | 8.81 | 2.8 | 0.08 | 0.94 | 0.14 |  |
| CCCCCCC#Cc1c(CCCCCC)oc2nc(=O)n(Cc3cn(-c4ccc(Cl)cc4)nn3)cc12 | > 100 | > 100 | > 100 | > 100 | > 100 | > 100 |
